esBAF inh – blocks esBAF chromatin remodeling in mouse ES cells. AID 602393. reporter increase, % at 12.5 µM. 350,000 compounds, 2% hits. Bmi1-luciferase knock-in reporter, 24 h; 100% = twice the neutral-well signal; in the data active = activation above about 40%; inconclusive = no clear call, values can overlap the other calls;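 note: 0% = median of the plate's neutral control wells and 100% = double that signal; a rise in the Bmi1 reporter signal indicates esBAF inhibition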
MITF act – MITF TRPM1 promoter activation in melanoma cells; activation, % at 12.5 µM; SK-MEL-5 TRPM1-promoter luciferase, 24 h; % of positive control, neutral wells = 0; 300,000 compounds, 0.75% hits;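 active = mean activation of at least 80% with every replicate also reaching 80%; inconclusive = mean reaches 80% but some replicate falls short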;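 note: 0% = neutral control wells and 100% = parthenolide positive control wells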
Vif inh – HIV Vif inhibition. HEK293T cells, Vif self-association by quenched fluorescence, imaging, 24 h. inhibition, % at 7.49 µM. 340,000 compounds, 0.35% hits; in the data active = inhibition above about 50%, passing the limit was not always enough; inconclusive = no clear call, values can overlap the other calls; inactive = below about 31%
Wnt bcat act – Wnt/beta-catenin pathway activation. 300,000 compounds, 1.2% hits. Wnt/beta-catenin reporter cell assay, activator, plate reader. activation, % at 9.35 µM; in the data active = activation above about 30%, passing the limit was not always enough; inconclusive = no clear call, values can overlap the other calls;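 note: 0% = neutral control wells and 100% = positive control wells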
Xi reactivation – activators of X-chromosome reactivation in mouse fibroblasts | XiGFP mouse fibroblasts, % GFP-positive cells imaging, 3 d; cells co-treated with 5-aza-dC sensitizer; scaled so ellipticine positive control = 100% | activation, % at 7.58 µM | 360,000 compounds, 0.055% hits | AID 743238;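 active = mean normalized replicate activation at least 10% and every replicate at or above 10%; inconclusive = only one of the two criteria met; inactive = mean below 10% and not all replicates reach 10%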;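 note: 0% = median of on-plate neutral control wells and 100% = ellipticine 6 µM median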
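Material: XiGFP fibroblasts, SV40-immortalized. Buffer or medium: DMEM plus 5-aza-dC sensitizer. Compound: single concentration per compound, delivered by pin transfer. Times: 3 days compound exposure. Controls: ellipticine 6 µM.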
esBAF Ring1 qPCR – de-represses Ring1 in mouse ESCs, confirming esBAF inhibition. shares compounds with esBAF inh. mouse ESC E14, Ring1 mRNA RT-qPCR fold change. fold change at 33 µM. 550 tested, under 10 active. AID 743176;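 active = Ring1 gene expression raised more than 2-fold over untreated cells in both replicates at either tested dose; inconclusive = only one replicate above 2-fold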;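 note: Ring1 transcript normalised to actin housekeeping signal by TaqMan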
esBAF Fgf4 qPCR – confirmation of esBAF inhibitors: Fgf4 repression in mouse ESCs | shares compounds with esBAF inh | mouse ESC E14, Fgf4 mRNA qPCR fold change; active compounds read low | 550 compounds, 4% hits | Fgf4 expression fold change at 33 µM;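 active = Fgf4 expression under 0.8 fold of control in both repeat measurements at one or both tested doses; inconclusive = under 0.8 fold in just a single repeat measurement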;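 note: Fgf4 transcript normalised to actin in duplex TaqMan qPCR; cells exposed to compound for 24 h before lysis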
esBAF Bmi1 qPCR – de-represses Bmi1 in mouse ESCs, confirming esBAF inhibition; shares compounds with esBAF inh; mouse ESE14 ES cells, Bmi1 mRNA qPCR fold; active compounds read high; fold change at 33 µM; 550 tested, under 10 active;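 active = Bmi1 expression fold change above 6 at either tested concentration, seen in replicate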;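 note: higher fold means more Bmi1 de-repression and stronger esBAF inhibition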
A549 tox SP – A549 cell cytotoxicity | cell viability change % (negative = cytotoxic), % at 25 µM, hits read low | shares compounds with esBAF inh | plate reader | 550 tested, under 10 active; call rule not given here
HepG2 tox SP – kills or reduces viability of HepG2 cells; shares compounds with esBAF inh; HepG2 cytotoxicity, plate reader; active compounds read low; activity change, negative = inhibition, % at 25 µM; 550 compounds, 4% hits; in the data active = activity change below about -50%
HEK293 cytotox SP – cytotoxicity in HEK293 cells; activity change, negative = inhibition, % at 25 µM, hits read low; plate reader; shares compounds with esBAF inh; 550 compounds, 3% hits; in the data active = activity change below about -38%, passing the limit was not always enough
An asterisk follows results filed as active; ? = inconclusive; nt = no result given. Only some compounds are listed: those with a hit (about 2.6% of all), similar ones and a draw of the others.

SMILES | esBAF inh | MITF act | Vif inh | Wnt bcat act | Xi reactivation | esBAF Ring1 qPCR | esBAF Fgf4 qPCR | esBAF Bmi1 qPCR | A549 tox SP | HepG2 tox SP | HEK293 cytotox SP
O=c1oc(CCCO)cc2ccc(C#CC3(O)CCCCC3)cc12 | -33 | 48 | -5 | 20 | 0 | nt | nt | nt | nt | nt | nt
Cc1cc2nc(N3CCN(C(=O)c4cccs4)CC3)sc2cc1C | 62* | 118* | -15 | 19 | 0 | 1.1 | ? | 1.4 | -8 | 24 | -11
N#Cc1cccc(-c2ccc(C3[C@@H]4CN(C(=O)Nc5ccc(C(F)(F)F)cc5)C[C@H]3N4)cc2)c1 (some centres not stated) | nt | nt | nt | nt | 0 | nt | nt | nt | nt | nt | nt
COc1ccc2c(CN(C)Cc3ccccc3)cc(=O)oc2c1 | 57* | nt | nt | 16 | 0 | 1.1 | 0.88 | 1.8 | -13 | -65* | -19
CSc1ccc(CN(C)C(=O)c2cc(=O)c3ccccc3o2)cc1 | 9 | 2 | 13 | 0 | 0 | nt | nt | nt | nt | nt | nt
C=CCNc1nc(-c2ccc(O)c(C(N)=O)c2)cs1 | 59* | 55 | 3 | -3 | nt | 1.2 | 1 | 1.3 | -7 | -36 | -6
COc1ccc2c3c(n(C)c2c1)[C@H](CO)N(CC1CC1)CC31CN(C(C)=O)C1 | nt | nt | nt | nt | 0 | nt | nt | nt | nt | nt | nt
O=C(Nc1nc2ccc(Cl)cc2s1)c1cccc(N2C(=O)CCC2=O)c1 | 67* | 52 | -22 | ? | 0 | 1.7 | 1 | 1.3 | -12 | 11 | 0
Cc1ccc(OCc2cc(C(=O)N(C)CCc3ccccn3)no2)cc1C | 87* | 73 | -6 | 22 | 0 | 1 | 1 | 1.2 | -6 | -23 | -12
NNC(=O)c1nc2ccccc2s1 | 68* | nt | 9 | -1 | 0 | 1.2 | 0.83 | 1.7 | -5 | -48 | -10
CCc1ccccc1NC(=O)c1cc(-c2cccc(O)c2)on1 | 79* | nt | nt | 21 | 0 | 1.2 | ? | 1.2 | -17 | -11 | -18
COc1ccc2cc(C(=O)Nc3ccccc3)sc(=O)c2c1OC | ? | 56 | 1 | 6 | 0 | nt | nt | nt | nt | nt | nt
Cc1ccc(C)c(N2CCN(C(=O)CCc3nc(-c4ccccc4C(F)(F)F)no3)CC2)c1 | 73* | 72 | -12 | 34* | 0 | 1.3 | 0.96 | 1.6 | -5 | -21 | -10
C[C@H](CO)N1C[C@H](C)[C@H](CN(C)CC2CCOCC2)Oc2ncc(C#Cc3ccncc3)cc2C1=O | -8 | nt | nt | nt | nt | nt | nt | nt | nt | nt | nt
O=C(N/N=C/c1cnc2ccccc2n1)c1cccc(F)c1 | 60* | 49 | -10 | 9 | 0 | 1.1 | 1.1 | 1.3 | 4 | 4 | 3
Cc1cc(C)nc(N/N=C/c2ccccc2OCc2ccccc2)n1 | 5 | 9 | -16 | 6 | 0 | nt | nt | nt | nt | nt | nt
c1ccc(Nc2nc(-c3ccncc3)cs2)cc1 | 59* | 144* | -4 | nt | nt | 1.4 | 1.1 | 3.5 | -11 | 43 | -8
Cn1ccsc1=NC(=O)c1ccc(=O)[nH]c1 | -6 | -6 | -3 | 0 | 0 | nt | nt | nt | nt | nt | nt
C/C(=N\Nc1nccnc1Cl)c1ccc(F)cc1 | nt | 58 | 0 | 9 | 0 | nt | nt | nt | nt | nt | nt
Cc1cc(C(=O)Nc2ccon2)c(C)o1 | -3 | 17 | 1 | -1 | 0 | nt | nt | nt | nt | nt | nt
O=C(C[C@@H]1C=C[C@H](NC(=O)C2CC2)[C@@H](CO)O1)NCC1CC1 | 0 | nt | nt | nt | 0 | nt | nt | nt | nt | nt | nt
COc1ccc(Cc2nc(-c3cccc(C)c3)no2)cc1 | 58* | 39 | -2 | -2 | nt | 1 | 0.88 | 1.4 | -7 | -14 | -2

Screens: PubChem, Broad Institute
